This is a sample that favours compounds with a hit; in the whole collection about 12% have one here.
Diaph inh CS: inhibits diaphorase or chemically oxidizes, flagging diaphorase assay artifacts. diaphorase resazurin-to-resorufin fluorescence, NADH, 16 min; bacterial (C. kluyveri) enzyme, not human. inhibition, % at 20 µM. actives 0.69% (n = 190,000). AID 1217;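 active = primary screen inhibition at 20 µM above a set limit, cut at about 50% in these data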;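 note: plate controls were DMSO with full reaction for no effect and wells lacking NADH for full effect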
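material = Clostridium kluyveri diaphorase enzyme | amount = 0.14 U/mL diaphorase, enzyme working solution | schedule = incubation 16 min, room temperature | detection = fluorescence of resorufin formed from resazurin, Ex 544/Em 590 nm | benchmarks = positive control minus NADH, DMSO neutral control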
KCC2 mod: KCC2 (human) Cl- transport modulation; Q9H2X9; KCC2 cells, thallium flux FluoZin-2 fluorescence; B-score of Tl+ flux slope (higher = more flux/activation; lower = inhibition) at 10 µM; actives 2.2% (n = 190,000);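 active = thallium flux slope and its plate-corrected score both differing from the plate sample mean at a set confidence after two filtering rounds, in either direction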;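 note: slope of fluorescence scaled to starting intensity during 10 to 20 s after thallium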
Target sequence (Q9H2X9 whole entry, looked up): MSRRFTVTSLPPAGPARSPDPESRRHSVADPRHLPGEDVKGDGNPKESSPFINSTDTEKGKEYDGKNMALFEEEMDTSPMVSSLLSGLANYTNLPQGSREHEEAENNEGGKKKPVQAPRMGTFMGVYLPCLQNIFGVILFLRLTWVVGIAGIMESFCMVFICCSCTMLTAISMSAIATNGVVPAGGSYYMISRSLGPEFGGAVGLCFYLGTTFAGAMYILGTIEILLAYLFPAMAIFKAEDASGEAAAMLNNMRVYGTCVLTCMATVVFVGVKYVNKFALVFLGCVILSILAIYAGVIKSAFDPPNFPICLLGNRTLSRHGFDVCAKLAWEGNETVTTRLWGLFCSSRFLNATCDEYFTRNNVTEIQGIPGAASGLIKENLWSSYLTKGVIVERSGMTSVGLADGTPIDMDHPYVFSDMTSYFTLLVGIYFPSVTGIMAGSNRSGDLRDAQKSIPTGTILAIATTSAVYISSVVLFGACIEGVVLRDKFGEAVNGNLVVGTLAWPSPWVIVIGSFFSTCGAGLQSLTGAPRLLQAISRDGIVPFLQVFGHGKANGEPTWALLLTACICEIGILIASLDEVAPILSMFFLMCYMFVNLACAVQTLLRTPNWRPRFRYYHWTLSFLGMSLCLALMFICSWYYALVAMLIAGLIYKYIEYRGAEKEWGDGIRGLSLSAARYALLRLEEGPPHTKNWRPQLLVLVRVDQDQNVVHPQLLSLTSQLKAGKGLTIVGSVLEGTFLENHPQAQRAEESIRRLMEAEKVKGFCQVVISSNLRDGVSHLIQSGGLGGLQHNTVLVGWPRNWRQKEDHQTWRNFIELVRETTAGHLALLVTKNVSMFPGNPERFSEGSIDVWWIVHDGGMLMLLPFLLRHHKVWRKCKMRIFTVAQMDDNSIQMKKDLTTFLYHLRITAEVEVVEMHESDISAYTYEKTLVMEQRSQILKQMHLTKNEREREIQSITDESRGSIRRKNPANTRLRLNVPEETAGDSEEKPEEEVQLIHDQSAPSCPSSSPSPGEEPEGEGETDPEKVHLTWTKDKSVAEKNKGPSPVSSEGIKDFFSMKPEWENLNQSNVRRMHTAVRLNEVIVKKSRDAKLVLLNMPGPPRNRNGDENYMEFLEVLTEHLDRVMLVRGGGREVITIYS
WT yeast gro inh: growth inhibition of WT yeast, mitochondrial fusion screen; actives 2.1% (n = 190,000); inhibition, % at 10 µM; mitochondrial fusion phenotypic screen, WT strain; in the data active = inhibition above about 58%; tested in S. cerevisiae
ROMK mod: modulates human ROMK potassium channel activity; P48048; B-score at 10 µM; Tet-inducible ROMK, thallium flux fluorescence; actives lie on both sides; actives 2% (n = 130,000); AID 1918;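 active = signal ratio slope over the read window, or its plate-corrected B-score, at least 3 SD from the plate mean, either direction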;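 note: B-score of the F/F0 ratio slope over 7 to 12 s after thallium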
Diaphorase act: counter-screen for diaphorase-based assays: diaphorase activators and chemical reducers; Diaphorase/resazurin coupled assay, resorufin fluorescence, 16 min; stronger effect = higher value; 1 = vehicle wells, 0 = NADH-free wells; actives 0.005% (n = 190,000); activation factor at 20 µM;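 active = diaphorase activity raised at least twofold by the compound at 20 µM; inactive = activation factor below 2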
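Material: bacterial diaphorase enzyme (C. kluyveri); amount: enzyme 0.07 U/mL final; reagent: NADH substrate 0.114 mM plus resazurin dye 0.1 mM, final; doses: single compound dose of 20 µM, 1% DMSO final; timing: 16 min enzyme reaction, ambient temperature; measured by: fluorescence of resorufin, 544 nm excitation, 590 nm emission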
Lmaj promast: reduces viability of Leishmania major promastigotes; resazurin fluorescence viability; inhibition, % at 10 µM; actives 9% (n = 200,000); AID 1063; in the data active = inhibition above about 50%;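 note: promastigotes grown with compound for 44 hours at 28 °C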
An asterisk follows results filed as active; i = inactive; . = not tested or not shown.

SMILES | Diaph inh CS | KCC2 mod | WT yeast gro inh | ROMK mod | Diaphorase act | Lmaj promast
CCOC(=O)/C(=C/C=C1\Sc2cc(OCC)c(OCC)cc2N1CC)C(C)=O | 8 | i | 8 | . | 0.9 | 68*
Clc1ccc(CSc2nnc(-c3cccnc3)o2)cc1 | 18 | -0.54 | 14 | . | 0.8 | 0
COc1ccc(CCNC(=O)c2cc(C(=O)c3cc(Cl)ccc3O)cn(CCc3ccc(OC)cc3)c2=O)cc1 | 11 | -0.28 | 21 | -0.77 | 0.9 | 99*
Cc1cc(/C=C2/SC(=S)N(c3cccc(C(F)(F)F)c3)C2=O)c(C)n1-c1cccnc1 | . | . | . | . | . | 80*
CCOc1ccc2ncc(S(=O)(=O)c3ccccc3)c(N3CCC4(CC3)OCCO4)c2c1 | 16 | -0.93 | 44 | . | 0.8 | 86*
CC(C)CC(=O)O/N=C1\C(=O)N(Cc2ccc(Cl)cc2)c2ccc([N+](=O)[O-])cc21 | 25 | 0.5 | 3 | . | 0.7 | -5
Cc1cc2nc(SCC(=O)Nc3ccccc3C(=O)O)[nH]c2cc1C | 16 | -0.98 | 9 | -0.22 | 0.8 | -17
CCOc1ccc2[nH]c3c(N4CCC5(CC4)OCCO5)ncnc3c2c1 | . | -2 | . | -0.7 | . | .
O=C(C1CCCN1C(=O)c1cccs1)N1CCc2ccccc21 (stereo not given) | 16 | -1.4 | -9 | . | 0.8 | -4
CCN(CCCNC(=O)CN1C(=O)COc2ccccc21)c1cccc(C)c1 | 2 | -1.1 | -22 | -0.98 | 1 | 5
CCC(=O)NC(Nc1sc2c(c1C(=O)OC)CCC2)C(Cl)(Cl)Cl (stereo not given) | 7 | -1.2 | 43 | . | 0.9 | 73*
CCSc1nnc(NC(=O)Nc2cccc(C)c2)s1 | . | 1.2 | . | . | . | .
CN1/C(=C/C(=S)NC(=O)C2(C)CC2(Cl)Cl)C(C)(C)c2ccccc21 (stereo not given) | 6 | 3.8 | 49 | -0.65 | 0.9 | 51*
CNC(=O)C1=C(C)NC(=S)NC1c1cc2c(cc1OC)CCCC2 (stereo not given) | 23 | -0.075 | -6 | . | 0.8 | -4
C=CCOc1ccc(/C=N/NC(=O)C(=O)Nc2ccccn2)cc1OC | 2 | 0.74 | -5 | 0.53 | 1 | 0
COc1ccc(C2CC(c3ccc4ccccc4c3)=NN2C(=O)CNC2CCCCC2)cc1 (stereo not given) | -6 | -2.3 | 38 | -1.6 | 1.1 | 100*
Cc1ccc(NC(=S)Nc2ccc(F)cc2)c(C)c1 | 1 | -0.79 | -1 | -0.78 | 1 | 26
Cc1cccc(-n2cnc(C(=O)N/N=C\c3ccc(Br)cc3)c2)n1 | 14 | 1.3 | -9 | . | 0.9 | 99*
S=C(Nc1cccnc1)Nc1cccc2cnccc12 | 62* | -2.1 | 14 | 0.26 | 0.4 | 7
Cc1cccc(NC(=O)COC(=O)Cc2cccc(C(F)(F)F)c2)c1C | 8 | -0.25 | -31 | . | 0.9 | -5
O=C(C1CC1)N(Cc1nc2ccccc2c(=O)[nH]1)Cc1cccs1 | . | 2 | . | 0.51 | . | .
COc1ccc(-c2csc(NC(=O)COc3ccc(N(C)S(=O)(=O)c4ccc(C)cc4)cc3)n2)cc1 | 8 | -0.028 | -5 | 0.91 | 0.9 | 95*
CCC(C)NCCOCCOc1ccccc1-c1ccccc1 (stereo not given) | 10 | 0.43 | 12 | -2.8 | 0.9 | 85*
Fc1ccc(OCCCCN2CCOCC2)cc1 | 12 | -1 | -14 | 0.48 | 0.9 | 85*
Cc1ccc2c(c1C)OC(=O)CC2(C)C | -5 | 1 | -11 | . | 1.1 | 22
SMILES | Diaph inh CS | KCC2 mod | WT yeast gro inh | ROMK mod | Diaphorase act | Lmaj promast
COCCNC(=S)N(CCc1c(C)[nH]c2ccc(C)cc12)Cc1cc(OC)c(OC)c(OC)c1 | 6 | -0.66 | -11 | -0.49 | 0.9 | 53*
Cc1cccc(/C=N/Nc2ccc3ccccc3n2)c1 | 4 | 0.71 | 64* | 0.26 | 1 | 34
CCOC(=O)c1ccc(OS(=O)(=O)c2ccccc2)c(OC)c1 | 13 | -0.32 | 18 | -0.017 | 0.9 | 92*
c1ccc(-c2n[nH]c3c2CCC3)cc1 | -5 | -1.8 | 7 | . | 1 | 0
COc1ccccc1/C=C/C(=O)c1ccc(Cl)cc1 | 2 | . | 22 | . | 1 | 86*
[O-]/C(=C(\C(=S)Nc1cccc2ccccc12)[n+]1cccc(CO)c1)c1ccc(Cl)s1 | 39 | -0.03 | 8 | -0.24 | 0.6 | 11
COc1ccc(NS(=O)(=O)c2ccc3nc(COc4cccc5ccccc45)[nH]c3c2)cc1 | 32 | 1.1 | 6 | 0.16 | 0.7 | 95*
Cc1cccc(N2CCN(c3nnnn3-c3ccccc3)CC2C)c1 (stereo not given) | 17 | -0.82 | 20 | -1.7 | 0.8 | 5
COc1ccc(CCNC(=O)c2cc(C(=O)c3cc(C)ccc3O)cn(CCc3ccc(OC)cc3)c2=O)cc1 | 15 | -0.26 | -7 | -1.3 | 0.9 | 96*
Nc1nc(SCC(=O)Nc2ccc(Oc3ccccc3)cc2)n[nH]1 | 4 | -0.079 | -7 | -0.75 | 1 | -4
Cc1cc(C(=O)CN2C(=O)NC3(CCCCC3)C2=O)c(C)n1-c1ccc2c(c1)OCO2 | 13 | -1.2 | -17 | . | 0.9 | -2
CN(C)/C=C(\C#N)c1nc2ccccc2[nH]1 | 12 | . | 16 | -1.3 | 0.9 | 18
COc1cc(C(c2c(C)[nH][nH]c2=O)c2c(C)[nH][nH]c2=O)ccc1OCc1ccc([N+](=O)[O-])cc1 | 22 | -0.28 | -7 | -0.67 | 0.8 | 98*
c1csc(CNCc2ccncc2)c1 | 3 | 0.51 | 2 | -0.39 | 1 | 2
CN(C)/C=C1\C(=O)ON=C1c1ccccc1 | 11 | -0.52 | 4 | . | 0.9 | 0
CC1CCCCN1CCCNC(=O)C1CCN(c2nc3ccccc3o2)CC1 (stereo not given) | 8 | 1.4 | 10 | . | 0.9 | -1
CCOc1ccccc1N1CCN(S(=O)(=O)c2cccs2)CC1 | 10 | 0.57 | -19 | -1.1 | 0.9 | 13
O=C(CN1CCCCCC1)Nc1ccc(Br)cc1 | 4 | . | -5 | . | 1 | 1
Cc1cccc(C)c1NC(=S)N(Cc1ccccc1)Cc1cccs1 | 4 | 1.4 | 73* | 0.28 | 1 | 58*
O=C(NCCC1=CCCCC1)c1ccc(CN2CCOCC2)cc1 | 4 | -0.35 | -1 | . | 1 | 81*
CCOc1ccccc1OCC(=O)Nc1ccc(S(=O)(=O)N(C)C)cc1 | 1 | -0.53 | 69* | . | 1 | -3
CCOc1ccc(Br)cc1C1C(C(=O)OC)=C(N)Oc2cc(N(C)C)ccc21 (stereo not given) | 21 | 0.88 | 59* | -0.86 | 0.8 | 100*
CCC(C)NC(=O)Nc1ccc(C)cc1C (stereo not given) | -13 | 0.82 | -4 | 0.58 | 1.1 | 12
CC1=CC(=O)C=C(C)C1=NOc1ccc([N+](=O)[O-])cc1 | 25 | 0.58 | -31 | 0.32 | 0.7 | 60*

Screens: PubChem, several laboratories
